{"source": "ChEMBL document CHEMBL3044962", "about": "“Characterization of the antifungal activity on Botrytis cinerea of the natural diterpenoids kaurenoic acid and 3beta-hydroxy-kaurenoic acid” (2004)", "key": {"Botrytis cinerea [1]": {"system": "Botrytis cinerea", "assay": "Antifungal activity against Botryotinia fuckeliana assessed as reduction in mycelial growth rate at 40 to 160 ug/ml up to 9 days (reference value: 1.82 cm/day)", "assay_type": "functional"}, "Botrytis cinerea [2]": {"system": "Botrytis cinerea", "assay": "Antifungal activity against Botryotinia fuckeliana grown in malt-yeast extract medium assessed as inhibition of mycelial growth at 40 to 160 ug/ml", "assay_type": "functional", "in_short": "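Strain G29 conidia at final 3 × 10^5 conidia/mL in malt-yeast extract medium or liquid minimum medium with 1% glucose. Diterpenoids added from methanol at final 40 µg/mL, methanol evaporated before inoculation. Grown in dark at 22 °C for 5 days. Mycelial wet weight gives % inhibition relative to methanol control. ≥5 independent experiments, mean ± SD.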"}, "Botrytis cinerea [3]": {"system": "Botrytis cinerea", "assay": "Antifungal activity against Botryotinia fuckeliana grown assessed as induction of production of p-nitrophenyl butyrate esterase after 20 days relative to control", "assay_type": "functional", "in_short": "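Ground pregrown mycelium (3 days, malt-yeast, 22 °C) moved to minimum medium with 1% cutin or 1% pectin plus diterpenoid at 40 µg/mL, 22 °C. Filtrates sampled over 30 days. Esterase measured with 0.62 mM p-nitrophenylbutyrate in 100 mM sodium phosphate pH 8.0 with Triton X-100, 10 min at 22 °C, A405. 1 U releases 1 µmol p-nitrophenol/min.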"}, "Botrytis cinerea [4]": {"system": "Botrytis cinerea", "assay": "Antifungal activity against Botryotinia fuckeliana assessed as inhibition of mycelial growth at 40 to 160 ug/ml up to 6 days", "assay_type": "functional, organism-based"}, "Botrytis cinerea [5]": {"system": "Botrytis cinerea", "assay": "Antifungal activity against Botryotinia fuckeliana grown assessed as membrane leakage measuring efflux of phosphorus at 100 ug/ml after 6 hr by ICP-OES analysis", "assay_type": "functional, organism-based", "in_short": "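Pregrown mycelia held in 5 mM Tris-HCl pH 7.0 with diterpenoid at final 100 µg/mL (or methanol control) at 22 °C for 6 or 24 h. Phosphorus in the bathing medium measured by ICP-OES. Saponins (100 mg/mL in 10 mM sodium acetate pH 4.5, 6 h) served as positive control. ≥5 experiments, mean ± SD, ANOVA with LSD (P ≤ 0.05).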"}, "Botrytis cinerea [6]": {"system": "Botrytis cinerea", "assay": "Antifungal activity against Botryotinia fuckeliana assessed as inhibition of mycelial growth at 40 to 160 ug/ml up to 7 days", "assay_type": "functional, organism-based"}, "Botrytis cinerea [7]": {"system": "Botrytis cinerea", "assay": "Antifungal activity against Botryotinia fuckeliana inoculated in tomato leaf assessed as reduction in lesion area at 40 ug/ml after 4 days (Rvb =9.7 +/- 1.8 mm2 )", "assay_type": "functional"}, "Botrytis cinerea [8]": {"system": "Botrytis cinerea", "assay": "Antifungal activity against Botryotinia fuckeliana grown assessed as induction of production of laccase after 10 days relative to control", "assay_type": "functional", "in_short": "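Mycelium pregrown 3 days at 22 °C in malt-yeast liquid, ground with glass beads and transferred to minimum medium with 1% pectin plus diterpenoid at 40 µg/mL. Culture filtrate taken at day 10. Laccase read with 0.1 mM syringaldazine in 50 mM sodium phosphate pH 6.0, 15 min at 22 °C, A530. 1 U = 0.1 absorbance increase per min. ≥5 experiments, ANOVA/LSD.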"}}, "note": "The source made the active and inactive calls. The calls are words filed in the database; no cut-off is given here."}
{"compound": "C=C1C[C@@]23CC[C@H]4[C@@](C)(CCC[C@@]4(C)C(=O)O)[C@@H]2CC[C@@H]1C3", "note": "[KAURENOIC ACID]", "values": [{"measurement": "GI", "setting": "Botrytis cinerea [1]", "value": 1.49, "unit": "cm/day"}, {"measurement": "growth inhibition (GI)", "setting": "Botrytis cinerea [2]", "value": "inactive"}, {"measurement": "Ratio", "setting": "Botrytis cinerea [3]", "value": 2}, {"measurement": "growth inhibition (GI)", "setting": "Botrytis cinerea [4]", "value": "Active"}, {"measurement": "Activity", "setting": "Botrytis cinerea [5]", "value": "Active"}, {"measurement": "growth inhibition (GI)", "setting": "Botrytis cinerea [6]", "value": "Active"}, {"measurement": "Activity", "setting": "Botrytis cinerea [7]", "value": 7.5, "unit": "mm2"}, {"measurement": "Activity", "setting": "Botrytis cinerea [8]", "value": "Active"}]}
